Measured values: ChEMBL document CHEMBL5329164, “Design, synthesis, and evaluation of BTK-targeting PROTACs with optimized bioavailability in vitro and in vivo” (RSC Med Chem, 2023)
Each block holds one molecule with its values, some of them ahead of it. The source made the active and inactive calls. The calls are words filed in the database; no cut-off is given here.

Key:
[1] = Oral bioavailability in BALB/c mouse at 5 mg/kg measured for 24 hrs by LCMS analysis; assay type: ADME, organism-based; conditions: in vivo
Summary of the method: (§1)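 Male Balb/c mice, 9 per group, dosed intragastrically at 5 mg/kg; the same compounds were also given iv at 2 mg/kg. Blood was drawn into EDTA-K2 tubes at 0.25, 0.5, 1, 2, 4, 6, 8 and 24 h. Plasma proteins were precipitated with acetonitrile containing tolbutamide. Quantification was by LC-MS on a C18 column with a formic acid water/acetonitrile gradient.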

[2] = Tmax in BALB/c mouse at 5 mg/kg, po measured for 24 hrs by LCMS analysis; assay type: ADME, organism-based; conditions: in vivo; summary of the method: as §1
[3] = Cmax in BALB/c mouse at 5 mg/kg, po measured for 24 hrs by LCMS analysis; assay type: ADME, organism-based; set-up: dose 5 mg/kg, time 24 hrs, route po; conditions: in vivo; summary of the method: as §1
[4] = Stability in human liver microsomes assessed as half life at 1 uM preincubated for 10 mins followed by reaction initiation measured upto 60 mins in presence of NADPH; assay type: ADME, Microsome; conditions: time < 70 min
Summary of the method: (§2)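 Compound at 1 μM final was incubated with 0.5 mg/mL mouse, rat, dog, monkey or human liver microsomes in 100 mM PBS, pH 7.4, with 1 mM NADPH at 37 °C after a 10 min preincubation. Reactions were stopped at 0, 5, 15, 30 and 60 min with ice-cold acetonitrile containing tolbutamide. Supernatants were taken for bioanalysis.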

[5] = Half life in BALB/c mouse at 5 mg/kg, po measured for 24 hrs by LCMS analysis; assay type: ADME, organism-based; conditions: in vivo; summary of the method: as §1
[6] = Stability in dog liver microsomes assessed as intrinsic clearance measured per mg protein at 1 uM preincubated for 10 mins followed by reaction initiation measured upto 60 mins in presence of NADPH; assay type: ADME, Canis lupus familiaris, Microsome; conditions: time < 70 min, read-out: CLH; summary of the method: as §2
[7] = AUClast in BALB/c mouse at 2 mg/kg, iv measured for 24 hrs by LCMS analysis; assay type: ADME, organism-based; set-up: time 24 hrs, dose 2 mg/kg, route iv; conditions: in vivo
Summary of the method: (§3)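 Male Balb/c mice, 9 per group, dosed intravenously at 2 mg/kg. Blood was drawn into EDTA-K2 tubes at 0.083, 0.25, 0.5, 1, 2, 4, 6, 8 and 24 h. Plasma was separated by centrifugation at 2000 g for 10 min and precipitated with acetonitrile containing tolbutamide internal standard. Analysis was by LC-MS on a polar C18 column with a water/acetonitrile 0.1% formic acid gradient.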

[8] = Solubility in DMSO:Cremophor EL:1xPBS mixture at 10 mg/ml incubated for 7 days; assay type: physicochemical; conditions: 168 h, time 7 day
[9] = Stability in rat liver microsomes assessed as intrinsic clearance measured per mg protein at 1 uM preincubated for 10 mins followed by reaction initiation measured upto 60 mins in presence of NADPH; assay type: ADME, Microsome; conditions: time < 70 min, read-out: CLH; summary of the method: as §2
[10] = Apparent permeability across apical to basal side in MDCK-II cells at 10 uM measured for 120 mins by LC-MS/MS analysis; assay type: ADME, cell-based, Canis lupus familiaris; conditions: dog
Summary of the method: (§4)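 MDCK monolayers were grown on Transwell inserts (5 x 10^4 cells/cm²) and used at day 5. Compound at 10 μM in HBSS with 10 mM Hepes, pH 7.40, was dosed apically or basolaterally and incubated at 37±1 °C. Lucifer yellow passage below 1% confirmed monolayer integrity.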

[11] = Stability in human liver microsomes assessed as intrinsic clearance measured per mg protein at 1 uM preincubated for 10 mins followed by reaction initiation measured upto 60 mins in presence of NADPH; assay type: ADME, Microsome; conditions: time < 70 min, read-out: CLH; summary of the method: as §2
[12] = target: T1, Protein cereblon/Tyrosine-protein kinase BTK (Homo sapiens) (UniProt Q06187+Q96SW2); assay: PROTAC activity at CRBN/ BTK in human DOHH-2 cells assessed as induction of BTK degradation at 1.2 to 300 nM incubated for 24 hrs by immunoblot analysis; assay type: cell-based; conditions: dose 1.2-300 nM
Summary of the method: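 DOHH2 cells were grown in RPMI 1640 with 10% FBS, 1% penicillin-streptomycin, 1% nonessential amino acids and 50 µM 2-mercaptoethanol at 37 °C under 5% CO₂. Cells were treated with compound at various concentrations, lysed in SDS buffer and separated on 10% SDS-PAGE. Blots were transferred to PVDF and probed for BTK, with β-actin as loading control.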

[13] = Apparent volume of distribution in BALB/c mouse at 2 mg/kg, iv measured for 24 hrs by LCMS analysis; assay type: ADME, organism-based; conditions: in vivo, read-out: Vz; summary of the method: as §3
[14] = Half life in BALB/c mouse at 2 mg/kg, iv measured for 24 hrs by LCMS analysis; assay type: ADME, organism-based; conditions: in vivo; summary of the method: as §3
[15] = Clearance in BALB/c mouse at 2 mg/kg, iv measured for 24 hrs by LCMS analysis; assay type: ADME, organism-based; conditions: in vivo; summary of the method: as §3
[16] = Stability in mouse liver microsomes assessed as intrinsic clearance measured per mg protein at 1 uM preincubated for 10 mins followed by reaction initiation measured upto 60 mins in presence of NADPH; assay type: ADME, Microsome; conditions: time < 70 min, read-out: CLH; summary of the method: as §2
[17] = Apparent permeability across apical to basal side in MDCK-II cells assessed as compound recovery at 10 uM measured for 120 mins by LC-MS/MS analysis; assay type: ADME, cell-based, Canis lupus familiaris; conditions: dog, read-out: Drug recovery
Summary of the method: as §4, with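 “°C. Receiver and donor samples were taken at 120 min and quantified by LC-MS/MS against an internal standard.” for “°C.”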

[18] = target: T1, Protein cereblon/Tyrosine-protein kinase BTK (Homo sapiens); assay: PROTAC activity at CRBN/ BTK in human Ramos cells assessed as induction of BTK degradation at 30 nM incubated for 24 hrs by immunoblot analysis; assay type: cell-based
Summary of the method: (§5)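 Ramos cells in supplemented RPMI 1640 were plated at 3×10^5 cells/well and treated with compound for 24 h. Lysates in SDS sample buffer were heated at 100 °C for 15 min and run on 10% SDS-PAGE, then transferred to PVDF. Membranes were probed overnight at 4 °C for BTK, GSPT1 and β-actin.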

[19] = Apparent permeability across basal to apical side in MDCK-II cells at 10 uM measured for 120 mins by LC-MS/MS analysis; assay type: ADME, cell-based, Canis lupus familiaris; conditions: dog; summary of the method: as §4
[20] = Stability in monkey liver microsomes assessed as intrinsic clearance measured per mg protein at 1 uM preincubated for 10 mins followed by reaction initiation measured upto 60 mins in presence of NADPH; assay type: ADME, Macaca mulatta, Microsome; conditions: rhesus monkey, time < 70 min, read-out: CLH; summary of the method: as §2
[21] = Stability in monkey liver microsomes assessed as half life at 1 uM preincubated for 10 mins followed by reaction initiation measured upto 60 mins in presence of NADPH; assay type: ADME, Macaca mulatta, Microsome; conditions: rhesus monkey, time < 70 min; summary of the method: as §2
[22] = target: T1, Protein cereblon/Tyrosine-protein kinase BTK (Homo sapiens); assay: PROTAC activity at CRBN/ BTK in human Ramos cells assessed as induction of BTK degradation at 100 nM incubated for 24 hrs by immunoblot analysis relative to control; assay type: cell-based; summary of the method: as §5
[23] = Apparent permeability across basal to apical side in MDCK-II cells assessed as compound recovery at 10 uM measured for 120 mins by LC-MS/MS analysis; assay type: ADME, cell-based, Canis lupus familiaris; conditions: dog, read-out: Drug recovery
Summary of the method: as §4, with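 “°C. Receiver and donor samples were taken at 120 min and quantified by LC-MS/MS against an internal standard.” for “°C.”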

[24] = Stability in mouse liver microsomes assessed as half life at 1 uM preincubated for 10 mins followed by reaction initiation measured upto 60 mins in presence of NADPH; assay type: ADME, Microsome; conditions: time < 70 min; summary of the method: as §2
[25] = Stability in rat liver microsomes assessed as half life at 1 uM preincubated for 10 mins followed by reaction initiation measured upto 60 mins in presence of NADPH; assay type: ADME, Microsome; conditions: time < 70 min; summary of the method: as §2
[26] = Stability in dog liver microsomes assessed as half life at 1 uM preincubated for 10 mins followed by reaction initiation measured upto 60 mins in presence of NADPH; assay type: ADME, Canis lupus familiaris, Microsome; conditions: time < 70 min; summary of the method: as §2
[27] = AUClast in BALB/c mouse at 5 mg/kg, po measured for 24 hrs by LCMS analysis; assay type: ADME, organism-based; set-up: dose 5 mg/kg, time 24 hrs, route po; conditions: in vivo; summary of the method: as §1
[28] = Solubility in DMSO:Cremophor EL:1xPBS mixture at 10 mg/ml; assay type: physicochemical
[29] = target: T1, Protein cereblon/Tyrosine-protein kinase BTK (Homo sapiens); assay: PROTAC activity at CRBN/ BTK in human Ramos cells assessed as induction of BTK degradation at 500 nM incubated for 24 hrs by immunoblot analysis relative to control; assay type: cell-based; summary of the method: as §5
[30] = target: T1, Protein cereblon/Tyrosine-protein kinase BTK (Homo sapiens); assay: PROTAC activity at CRBN/ BTK in human Ramos cells assessed as induction of BTK degradation at 300 nM incubated for 24 hrs by immunoblot analysis relative to control; assay type: cell-based; summary of the method: as §5

T1 sequence (Q06187 2-659 limits assumed): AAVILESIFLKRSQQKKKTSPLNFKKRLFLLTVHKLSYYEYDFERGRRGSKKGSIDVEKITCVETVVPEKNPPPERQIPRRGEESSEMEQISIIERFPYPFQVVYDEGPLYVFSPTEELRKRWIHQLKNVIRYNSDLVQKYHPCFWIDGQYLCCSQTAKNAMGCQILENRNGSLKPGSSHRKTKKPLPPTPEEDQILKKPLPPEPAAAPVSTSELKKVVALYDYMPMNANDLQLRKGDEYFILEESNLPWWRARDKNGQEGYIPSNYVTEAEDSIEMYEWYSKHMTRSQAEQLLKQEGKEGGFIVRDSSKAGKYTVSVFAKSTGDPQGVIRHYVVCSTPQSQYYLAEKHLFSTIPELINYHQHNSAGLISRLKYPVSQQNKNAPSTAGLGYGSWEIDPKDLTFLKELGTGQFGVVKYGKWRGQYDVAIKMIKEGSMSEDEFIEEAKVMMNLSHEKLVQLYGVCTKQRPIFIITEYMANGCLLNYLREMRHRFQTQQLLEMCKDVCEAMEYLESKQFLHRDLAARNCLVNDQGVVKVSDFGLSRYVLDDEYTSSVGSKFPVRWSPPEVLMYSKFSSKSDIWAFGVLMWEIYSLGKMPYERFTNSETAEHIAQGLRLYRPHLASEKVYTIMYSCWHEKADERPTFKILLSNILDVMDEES
T1 sequence (Q96SW2 whole entry partner): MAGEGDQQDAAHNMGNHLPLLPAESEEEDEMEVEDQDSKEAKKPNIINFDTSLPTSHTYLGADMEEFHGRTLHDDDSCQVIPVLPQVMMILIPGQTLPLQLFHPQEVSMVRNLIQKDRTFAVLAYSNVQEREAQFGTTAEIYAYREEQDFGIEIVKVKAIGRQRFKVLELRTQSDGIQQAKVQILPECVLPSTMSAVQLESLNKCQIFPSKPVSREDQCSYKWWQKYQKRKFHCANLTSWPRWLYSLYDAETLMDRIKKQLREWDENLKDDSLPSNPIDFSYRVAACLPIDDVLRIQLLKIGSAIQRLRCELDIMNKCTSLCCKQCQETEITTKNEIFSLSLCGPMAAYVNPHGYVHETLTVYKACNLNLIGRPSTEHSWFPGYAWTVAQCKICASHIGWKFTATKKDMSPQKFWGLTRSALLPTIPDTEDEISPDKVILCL

- bioavailability [1]: 4.78%
- Tmax [2]: 0.5 h
- Cmax [3]: 252 ng/mL
- half-life at 1 µM [4]: 2.35 h
- half-life [5]: 0.52 h
- microsomal CLint at 1 µM [6]: 5.45 µL/min/mg
- AUC(0-t) at 24 h [7]: 2810 ng·h/mL
- solubility [8]: Soluble
- microsomal CLint at 1 µM [9]: 7.66 µL/min/mg
- Papp A→B at 2 h, 10 µM [10]: 0.016 ×10⁻⁶ cm/s
- microsomal CLint at 1 µM [11]: 9.83 µL/min/mg
- Activity [12]: Active
- Vd [13]: 0.998 L/kg
- half-life [14]: 0.98 h
- clearance [15]: 11.8 mL/min/kg
- microsomal CLint at 1 µM [16]: 10.2 µL/min/mg
- recovery at 2 h, 10 µM [17]: 111%
- Activity [18]: 20.7%
- Papp B→A at 2 h, 10 µM [19]: 0.01 ×10⁻⁶ cm/s
- microsomal CLint at 1 µM [20]: 4.52 µL/min/mg
- half-life at 1 µM [21]: 5.11 h
- Activity [22]: 18.3%
- recovery at 2 h, 10 µM [23]: 116%
- half-life at 1 µM [24]: 2.26 h
- half-life at 1 µM [25]: 3.02 h
- half-life at 1 µM [26]: 4.24 h
- AUC(0-t) at 24 h [27]: 336 ng·h/mL
- solubility [28]: Soluble
Structure (SMILES): Nc1ncnc2c1c(-c1ccc(Oc3ccccc3)cc1)nn2[C@@H]1CCCN(C(=O)c2ccc(CNc3ccc4c(c3)C(=O)N(C3CCC(=O)NC3=O)C4=O)cc2)C1 (stereo partly drawn)

- Activity [29]: 100%
Structure (SMILES): Nc1ncnc2c1c(-c1ccc(Oc3ccccc3)cc1)nn2[C@@H]1CCCN(C(=O)Nc2ccc3c(c2)C(=O)N(C2CCC(=O)NC2=O)C3=O)C1 (stereo partly drawn)

- solubility [8]: Insoluble
- solubility [28]: Insoluble
Structure (SMILES): Nc1ncnc2c1c(-c1ccc(Oc3ccccc3)cc1)nn2C1CCN(C2CN(C3CN(c4ccc5c(c4)C(=O)N(C4CCC(=O)NC4=O)C5=O)C3)C2)CC1 (stereo not drawn)

- Activity [30]: 79.7%
- Activity [22]: 78.4%
Structure (SMILES): Nc1ncnc2c1c(-c1ccc(Oc3ccccc3)cc1)nn2[C@@H]1CCCN(C(=O)N2CCN(c3ccc4c(c3)C(=O)N(C3CCC(=O)NC3=O)C4=O)CC2)C1 (stereo partly drawn)
